Source: ChEMBL document CHEMBL1134055, “The synthesis of amino-acid functionalized beta-carbolines as topoisomerase II inhibitors” (2001)

What was measured:
PC-3 [1] = assay: In vitro cell growth inhibition of PC3 cell line determined using Non-Radioactive Cell Proliferation Assay at a dose of 50 uM; type: functional, Homo sapiens
Procedure, shortened: (§1)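 Tetrazolium-type colorimetric proliferation assay (CellTiter 96 AQueous, non-radioactive); cells treated at 10, 50 and 100 µM; read as percent cell survival. All points in quadruplicate. Vehicle control DMSO (0.20%); m-AMSA (20, 40 µM) as reference control.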

PC-3 [2] = assay: In vitro cell growth inhibition of PC3 cell line determined using non-radioactive cell proliferation assay at a dose of 100 uM; type: functional, Homo sapiens; procedure, shortened: as §1
NCI-H520 [3] = assay: In vitro cell growth inhibition of H520 cell line determined using non-radioactive cell proliferation assay at a dose of 10 uM; type: functional, Homo sapiens; procedure, shortened: as §1
PC-3 [4] = assay: In vitro cell growth inhibition of PC3 cell line determined using non-radioactive cell proliferation assay at a dose of 10 uM; type: functional, Homo sapiens; procedure, shortened: as §1
NCI-H520 [5] = assay: In vitro cell growth inhibition of H520 cell line determined using non-radioactive cell proliferation assay at a dose of 50 uM; type: functional, Homo sapiens; procedure, shortened: as §1
NCI-H520 [6] = assay: In vitro cell growth inhibition of H520 cell line determined using Non-Radioactive Cell Proliferation Assay at a dose of 100 uM; type: functional, Homo sapiens; procedure, shortened: as §1
NCI-H520 [7] = assay: In vitro cell growth inhibition of H520 cell line determined using non-radioactive cell proliferation assay at a dose of 100 uM; type: functional, Homo sapiens; procedure, shortened: as §1
[8] = Inhibition of topo II-mediated DNA relaxation measured by topo II-mediated DNA relaxation assay; - indicates drug does not interaction with topo II; type: functional
Procedure, shortened: (§2)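 Relaxation of supercoiled plasmid pUC18 DNA (E. coli) by topo II (2.0 units per reaction) in Tris-Cl pH 8.0 buffer with KCl, MgCl2, ATP, DTT and BSA; 1 µL of 1 mM drug in 10% DMSO per 10 µL reaction, enzyme added last; 37 °C for 30-45 min. Stopped with sarkosyl buffer, chloroform/isoamyl alcohol extraction, 1% agarose gel, ethidium stain. Densitometric qualitative scoring; gels in triplicate.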

[9] = Inhibition of topo II-mediated DNA relaxation measured by topo II-mediated DNA relaxation assay; +++ indicates drug interaction with topo II; type: functional; procedure, shortened: as §2
[10] = Inhibition of topo II-mediated DNA relaxation measured by topo II-mediated DNA relaxation assay; ++++ indicates drug interaction with topo II; type: functional; procedure, shortened: as §2
PC-3 [11] = assay: In vitro cell growth inhibition of PC3 cell line determined using non-radioactive cell proliferation assay at a dose of 50 uM; type: functional, Homo sapiens; procedure, shortened: as §1
PC-3 [12] = assay: In vitro cell growth inhibition of PC3 cell line determined using Non-Radioactive Cell Proliferation Assay at a dose of 10 uM; type: functional, Homo sapiens; procedure, shortened: as §1
[13] = Inhibition of topo II-mediated DNA relaxation measured by topo II-mediated DNA relaxation assay; ++ indicates drug interaction with topo II; type: functional; procedure, shortened: as §2

Row | SMILES | Cell survival (PC-3 [1]) [%] | Cell survival (PC-3 [2]) [%] | Cell survival (NCI-H520 [3]) [%] | Cell survival (PC-3 [4]) [%] | Cell survival (NCI-H520 [5]) [%] | Cell survival (NCI-H520 [6]) [%] | Cell survival (NCI-H520 [7]) [%] | DNA relaxation [8] | DNA relaxation [9] | DNA relaxation [10] | Cell survival (PC-3 [11]) [%] | Cell survival (PC-3 [12]) [%] | DNA relaxation [13]
1 | COc1cc([C@@H]2c3[nH]c4ccccc4c3C[C@H]3C(=O)N[C@H](C)C(=O)N23)cc(OC)c1O | 99.5 | 95.3 | 93.8 | 82.6 | 99.7 | 91.5 |  |  |  |  |  |  | 
2 | COC(=O)[C@H](C)NC(=O)[C@@H]1Cc2c([nH]c3ccccc23)[C@@H](c2cc(OC)c(O)c(OC)c2)N1 | 96.6 | 95.8 | >100 | >100 | >100 | >100 |  |  |  |  |  |  | 
3 | COc1cc([C@@H]2c3[nH]c4ccccc4c3C[C@H]3C(=O)N4CCC[C@H]4C(=O)N23)cc(OC)c1O | >100 | >100 | >100 | >100 | >100 |  | >100 |  |  |  |  |  | 
4 | COC(=O)[C@@H]1CCCN1C(=O)[C@@H]1Cc2c([nH]c3ccccc23)[C@@H](c2cc(OC)c(O)c(OC)c2)N1 | 98.3 | >100 | 80.5 | 96.8 | 83.4 | 86.6 |  | drug does not interact with topo II |  |  |  |  | 
5 | COC(=O)[C@@H](Cc1c[nH]c2ccccc12)NC(=O)[C@@H]1Cc2c([nH]c3ccccc23)[C@@H](c2cc(OC)c(O)c(OC)c2)N1 | 84.9 | 62.4 | >100 | >100 | 35.2 | 7.2 |  |  | drug interaction with topo II |  |  |  | 
6 | COC(=O)[C@@H](NC(=O)[C@@H]1Cc2c([nH]c3ccccc23)[C@@H](c2cc(OC)c(O)c(OC)c2)N1)c1ccccc1 | >100 | 64.5 | 82.7 | 88.5 | 89.9 | 86.8 |  |  |  | drug interaction with topo II |  |  | 
7 | COC(=O)CNC(=O)[C@@H]1Cc2c([nH]c3ccccc23)[C@@H](c2cc(OC)c(O)c(OC)c2)N1 | >100 | 88.8 | >100 | 99.7 | >100 | >100 |  |  |  |  |  |  | 
8 | COC(=O)[C@H]1CCCN1C(=O)[C@@H]1Cc2c([nH]c3ccccc23)[C@@H](c2cc(OC)c(O)c(OC)c2)N1 |  | 66.3 | 94.3 | 98 | 86.1 |  | 61 |  |  |  | 99.4 |  | 
9 | COC(=O)[C@@H](NC(=O)[C@@H]1Cc2c([nH]c3ccccc23)[C@@H](c2cc(OC)c(O)c(OC)c2)N1)C(C)C | 93.1 | 95.3 | 87.6 | 91.9 | 85.4 | 93.6 |  |  |  |  |  |  | 
10 | COc1cc([C@@H]2c3[nH]c4ccccc4c3C[C@H]3C(=O)NCC(=O)N23)cc(OC)c1O | >100 | 86.6 | 91.6 | >100 | 69.2 | 51.9 |  |  |  |  |  |  | 
11 | COC(=O)[C@H](Cc1ccccc1)NC(=O)[C@@H]1Cc2c([nH]c3ccccc23)[C@@H](c2cc(OC)c(O)c(OC)c2)N1 | 90.6 | 18 | 59.4 |  | 97.4 | 14.8 |  |  |  |  |  | 97.8 | 
12 | COC(=O)[C@@H](CCCCN)NC(=O)[C@@H]1Cc2c([nH]c3ccccc23)[C@@H](c2cc(OC)c(O)c(OC)c2)N1 | >100 | >100 | 78.3 | >100 | 76.9 | 87.7 |  |  |  |  |  |  | drug interaction with topo II
13 | COC(=O)[C@H](CO)NC(=O)[C@@H]1Cc2c([nH]c3ccccc23)[C@@H](c2cc(OC)c(O)c(OC)c2)N1 | 98.5 | >100 | 87 | 99.7 | 90 | 79.6 |  |  |  |  |  |  | 
14 | COC(=O)[C@H](CCCCN)NC(=O)[C@@H]1Cc2c([nH]c3ccccc23)[C@@H](c2cc(OC)c(O)c(OC)c2)N1 | 91.2 | 90.6 | 99.3 | 95.2 | >100 | >100 |  |  |  |  |  |  | 
15 | COC(=O)[C@H](Cc1c[nH]c2ccccc12)NC(=O)[C@@H]1Cc2c([nH]c3ccccc23)[C@@H](c2cc(OC)c(O)c(OC)c2)N1 | 77 | 6.7 | 67.9 | 95.7 | 61.1 | 2.8 |  |  |  |  |  |  | 
16 | COC(=O)[C@@H](CCSC)NC(=O)[C@@H]1Cc2c([nH]c3ccccc23)[C@@H](c2cc(OC)c(O)c(OC)c2)N1 | >100 | >100 | >100 | >100 | >100 | 89.6 |  |  |  |  |  |  | 
17 | COC(=O)[C@H](Cc1ccc(O)cc1)NC(=O)[C@@H]1Cc2c([nH]c3ccccc23)[C@@H](c2cc(OC)c(O)c(OC)c2)N1 | 96.4 | 94.9 | >100 | >100 | >100 | 98.6 |  |  |  |  |  |  | 
18 | COC(=O)[C@H](CCSC)NC(=O)[C@@H]1Cc2c([nH]c3ccccc23)[C@@H](c2cc(OC)c(O)c(OC)c2)N1 | 88.2 | 76.8 | 99.2 | 96.7 | 91.2 | 79.9 |  |  |  |  |  |  | 
19 | COC(=O)[C@@H](CC(C)C)NC(=O)[C@@H]1Cc2c([nH]c3ccccc23)[C@@H](c2cc(OC)c(O)c(OC)c2)N1 | >100 | 99.4 | 85.2 | >100 | 84.3 | 80.6 |  |  |  |  |  |  | drug interaction with topo II
20 | COC(=O)[C@H](NC(=O)[C@@H]1Cc2c([nH]c3ccccc23)[C@@H](c2cc(OC)c(O)c(OC)c2)N1)C(C)C | >100 | >100 | 90 | >100 | >100 | 98.3 |  |  |  |  |  |  | 
21 | COC(=O)[C@@H](Cc1ccccc1)NC(=O)[C@@H]1Cc2c([nH]c3ccccc23)[C@@H](c2cc(OC)c(O)c(OC)c2)N1 | >100 | 63.6 | 77.6 | >100 | 33 | 6.7 |  |  |  |  |  |  | 
22 | COC(=O)[C@H](NC(=O)[C@@H]1Cc2c([nH]c3ccccc23)[C@@H](c2cc(OC)c(O)c(OC)c2)N1)c1ccccc1 | >100 | >100 | >100 | >100 | >100 | 99.2 |  |  | drug interaction with topo II |  |  |  | 
23 | COC(=O)[C@@H](C)NC(=O)[C@@H]1Cc2c([nH]c3ccccc23)[C@@H](c2cc(OC)c(O)c(OC)c2)N1 | >100 | >100 | >100 | 96.9 | >100 | >100 |  |  |  |  |  |  | drug interaction with topo II
24 | COC(=O)[C@@H](Cc1ccc(O)cc1)NC(=O)[C@@H]1Cc2c([nH]c3ccccc23)[C@@H](c2cc(OC)c(O)c(OC)c2)N1 | >100 | 89.8 | >100 | 88.5 | 79 | 83.2 |  |  |  |  |  |  | 
25 | COC(=O)[C@H](CC(C)C)NC(=O)[C@@H]1Cc2c([nH]c3ccccc23)[C@@H](c2cc(OC)c(O)c(OC)c2)N1 | 98.7 | 87.6 | 84 | >100 | 89.2 | 83.2 |  |  |  |  |  |  | 
